Experimental findings from ChEMBL document CHEMBL1151915, “Structure-activity relationship studies of small-molecule inhibitors of Wnt response” (Bioorg Med Chem Lett, 2009) are described below.

Broadly, the MIC is the smallest concentration in the dilution series that meets the test's criterion for growth inhibition. Higher therefore signals a less susceptible organism. In general, half-life refers to the time in which the quantity being followed falls by half.

Values after ≈ are worked out from the molar mass of the structure shown. Active and inactive are the calls of the source.

The species entered for series [1] is Danio rerio. As to the kind of experiment: Inhibition of fin regeneration in zebrafish. The format is functional.
Series [2] in a line: Half life in mouse hepatocytes. It is filed as ADME, cell-based, Liver, Hepatocyte. The gist of the method:
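Cryopreserved murine CD1 hepatocytes (10^5 cells) incubated with 2 μM compound; reactions stopped at set time points with methanol; saline or buffer incubations served as controls.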

Series [3] in a line: Half life in mouse liver S9 fraction. It is filed as ADME, subcellular.
Series [4] in a line: Half life in mouse blood. It is filed as ADME, tissue-based. The gist of the method:
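Compound at 2 μM incubated in whole blood from C57BL/6 mice; incubation stopped at set time points by adding methanol; saline or buffer incubations run as controls.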

For `O=C(Nc1cccc2cccnc12)c1ccc(N2C(=O)[C@@H]3[C@H](C2=O)[C@@H]2C=C[C@H]3C2)cc1`, the minimum inhibitory concentration (MIC) in series [1] is 0.5 µM (≈ 0.205 µg/mL). Also, the results for the half-life in series [2], in series [3] and in series [4] were 20 min, 20 min and 60 min, respectively.
Regarding `O=C(Nc1ccc(F)cc1F)c1ccc(N2C(=O)[C@@H]3[C@H](C2=O)[C@@H]2C=C[C@H]3C2)cc1`, the inhibition result in series [1] was “Active”.
On to `O=C(Nc1ccc(F)cc1)c1ccc(N2C(=O)[C@@H]3[C@H](C2=O)[C@@H]2C=C[C@H]3C2)cc1`, for which the half-life in series [2] worked out at 60 min.
Consider `COc1ccccc1NC(=O)c1ccc(N2C(=O)[C@@H]3[C@H](C2=O)[C@@H]2C=C[C@H]3C2)cc1`, for which the half-life in series [2] worked out at 10 min.
